The campaign covered roughly 360,000 compounds. About 820 (0.23%) were called active.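 How the source made its calls: active means compounds that cut the enzyme signal by at least half of the control window in the single-dose screen; inactive means the rest.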 The sample as a whole holds a higher share of actives than the screen did.

Low molecular weight phosphotyrosine protein phosphatase (Homo sapiens), sequence (P24666 whole entry, looked up): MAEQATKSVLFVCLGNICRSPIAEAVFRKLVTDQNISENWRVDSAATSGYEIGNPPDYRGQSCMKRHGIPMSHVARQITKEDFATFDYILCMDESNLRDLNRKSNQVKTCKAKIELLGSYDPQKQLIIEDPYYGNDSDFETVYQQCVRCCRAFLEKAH

This test deals with Low molecular weight phosphotyrosine protein phosphatase (Homo sapiens) (UniProt P24666). The experiment in a line: LMPTP phosphatase inhibitors, primary screen, biochemical, fluorescence intensity, uHTS (AID 651560).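 Further: plate controls were DMSO wells with enzyme plus substrate for no effect and substrate without enzyme for full effect.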 The settings on record: recombinant LMPTP-A, OMFP fluorogenic substrate, at 20 µM, stronger effect = higher value. In a few lines:
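Buffer or medium: Bis-Tris pH 6.0, DTT, detergent; Assay system: LMPTP-A enzyme; Quantity: 0.625 nM enzyme; Detection: endpoint fluorescence intensity; Times: 50 min dark incubation at room temperature; Controls: substrate-only low control, DMSO enzyme-plus-substrate high control; Doses: single 20 µM dose; Read-out: percent inhibition versus substrate-only and uninhibited controls; Reagent: 400 µM OMFP.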
For `O=C(Cn1c(=O)n(Cc2ccco2)c(=O)c2ccccc21)NCC1CCCO1` (stereo not given), the inhibition is -0.056% (inactive).
As to `COc1ccc(Cc2cc(-c3ccc(F)cc3)n[nH]c2=O)cc1`, the inhibition is 0.445% (inactive).
Then `O=S(=O)(c1ccc(F)cc1)N1CCN(C(=S)NCc2ccco2)CC1`, with 0.0562% (inactive); and `COc1ccc2[nH]c(=O)c(-c3noc(-c4ccc(F)cc4)n3)cc2c1`, with 48.8% (active); and `CC1(C(=O)NCc2ccccc2)CN(S(C)(=O)=O)CC(=O)N1CC(F)(F)F` (stereo not given), with -0.703% (inactive).
The same measure for `Cc1ccc(O/C=C2\OC(=O)c3ccccc32)cc1`: -1.45% (inactive).
Take `Cc1cc2c(cc1C)N(C(=O)CN1C(=O)c3ccccc3C1=O)C(C)(C)c1ssc(=S)c1-2`: the inhibition was 2.43% (inactive).
With `C[C@@H]1CN([C@@H](C)CO)C(=O)CCCn2nncc2CO[C@@H]1CN(C)S(=O)(=O)c1ccc(-c2ccccc2)cc1`, the inhibition was -1.91% (inactive).
In the case of `Brc1cnc2ccccc2c1N1CCCCC1`, the inhibition is 4.39% (inactive).
The same measure for `CCN1CCN(c2ccc(S(=O)(=O)N3CCCCC3)cc2NC(=O)Cc2c(Cl)cccc2Cl)CC1`: 1.2% (inactive); for `CN(C)C(=O)Cn1c(=O)n(S(=O)(=O)c2ccccc2)c2ccccc21`: -0.0726% (inactive); for `O=c1cc(CO)oc(C(Nc2cccc([N+](=O)[O-])c2)c2ccccn2)c1O` (stereo not given): -1.69% (inactive).
The same measure for `CCCOc1ccc(C2C(C(=O)c3ccc(C)o3)=C(O)C(=O)N2CCCn2ccnc2)cc1` (stereo not given): 20.9% (inactive); for `CCN(CC)Cc1nc2sc(C)c(C)c2c(=O)[nH]1`: -1.11% (inactive); for `FC(F)(F)c1cccc(-c2nc(COc3ccc(Cl)cc3Cl)no2)c1`: 2.97% (inactive).
Then `CCOc1ccccc1NC(=O)C1CCCN(C(=O)Nc2ccccc2)C1` (stereo not given), with -1.09% (inactive); and `CCCc1nc(-c2cc3cc(C)ccc3[nH]c2=O)no1`, with -2.23% (inactive).
With `CS(=O)(=O)N1CCCCC1c1cc(C(=O)NCc2ccccc2)no1` (stereo not given), the inhibition is -1.43% (inactive).
Then `Cn1c(=O)c2c(ncn2CC(=O)N/N=C/c2cn[nH]c2-c2ccc(F)cc2)n(C)c1=O`, with -0.239% (inactive); and `C/C(=N\Nc1ccc(S(N)(=O)=O)cc1[N+](=O)[O-])c1cccs1`, with 57.1% (active); and `Nc1ccc2nc3c(=O)[nH]c(=S)[nH]c3nc2c1`, with 85% (active).
The same measure for `Cc1sc2ncnc(SCC(=O)Nc3ccc(CN4CCCC4)cc3)c2c1C`: 23.7% (inactive); for `CCOC(=O)c1sc2nc(C)nc(SCC(N)=O)c2c1C`: -0.32% (inactive); for `O=C(NCc1ccc2c(c1)OCO2)c1sccc1Br`: -0.435% (inactive).
Then `O=C(CNC(=O)c1cc2c(s1)CCC2)Nc1ccccc1Br`, with 5.93% (inactive).
Consider `CCCNC(=O)NC(=O)COC(=O)CC(NC(N)=O)c1ccc(Cl)cc1` (stereo not given), for which the inhibition is -1.19% (inactive).
The same measure for `CCCc1c(C)nc2scc(-c3ccc(Cl)cc3)n2c1=O`: -0.6% (inactive); for `C=CCOc1cccc(C2C(C(=O)c3ccc(C)o3)=C(O)C(=O)N2c2nnc(C)s2)c1` (stereo not given): 0.72% (inactive).
Then `COc1ccc(C(O)c2nc(-c3ccc4c(c3)OCO4)cs2)cc1` (stereo not given), with 0.808% (inactive); and `O=C(NN=Cc1ccccc1O)NN=Cc1ccccc1O`, with 61.8% (active); and `Cc1cc(F)ccc1NC(=O)C(C)n1c2ccccc2c2nc(=O)cc(C)n21` (stereo not given), with -1.13% (inactive).
Then `Cn1c(SCC(=O)Nc2ccc(Cl)cc2)nc(O)cc1=O`, with -0.456% (inactive); and `COc1ccc(CC(NC(C)=O)C(=O)NC2CCN(C(=O)c3ccc(Cl)cc3)CC2)cc1` (stereo not given), with 0.435% (inactive); and `Cn1c2ccccc2c(=O)c2c(=O)n(Cc3ccco3)c(COc3ccccc3)nc21`, with 69% (active).
Consider `Cn1ccc(=Nc2ccc(NC(=O)c3ccc(N=c4ccn(C)c5ccc([N+](=O)[O-])cc45)cc3)cc2)cc1`, for which the inhibition is 78% (active).
Then `O=C(CSc1ccc([N+](=O)[O-])cn1)Nc1ccc(N2CCOCC2)cc1`, with -0.239% (inactive); and `Cn1c(=O)c(=O)n(C)c2cc(S(=O)(=O)CCC(=O)N3CCCCC3)ccc21`, with -0.491% (inactive); and `CCN([C@H](CO)C(C)C)S(=O)(=O)c1ccccc1Br`, with -1.46% (inactive).
For the compound `CCC(C)Cn1c(O)cc2nn(-c3nc4ccccc4s3)c(=O)c-2c1C` (stereo not given), the inhibition is 52.5% (active).
Then `CCSc1nc(=S)n(CC)c(C)c1C(C)=O`, with -0.754% (inactive); and `O=C(COC(=O)C1CC2CCCC(C1)C2=O)NC(=O)c1ccccc1` (stereo not given), with -0.507% (inactive); and `CCOC(=O)N1CCN(C(=S)Nc2ccc(C)cc2C)CC1`, with -1.47% (inactive).
For `Cc1csc(NC(=O)CSc2nnc(-c3cccnc3)o2)n1`, the inhibition was -0.391% (inactive).
Then `O=C(NCc1ccc2c(c1)OCO2)c1c(O)nc2sccn2c1=O`, with 53.5% (active); and `CCOC(=O)Cn1c2c(c(-c3ccccc3OC)cc1=O)CCCC2`, with 2.39% (inactive); and `COc1ccc(C#Cc2c(-c3ccc(OC)cc3)oc3ccc(-c4ccc5c(c4)OCO5)cc23)cc1`, with 0.696% (inactive).
Then `Cc1c(Nc2nc3ccccc3nc2NS(=O)(=O)c2cccs2)c(=O)n(-c2ccccc2)n1C`, with -0.947% (inactive); and `O=C(CCN1C(=O)c2ccncc2C1=O)Nc1ccc2c(c1)OCCO2`, with 0.479% (inactive).
The same measure for `O=C(O)c1ccccc1OCc1ccccc1Cl`: -0.307% (inactive).
Regarding `O=C(CO/N=C/c1ccccc1O)NNC(=O)c1ccccc1Cl`, the inhibition was -0.137% (inactive).
The same measure for `Cc1cccc(OCC(O)CN2CCN(CCN3C(=O)c4cccc5cccc(c45)C3=O)CC2)c1C` (stereo not given): 8.73% (inactive); for `Cc1ccc(S(=O)(=O)N[C@@H](Cc2ccccc2)C(=O)N2CCC(C(=O)N[C@H](C(=O)O)C(C)O)CC2)cc1` (stereo not given in full): -1.25% (inactive); for `CSCCC(NC(=O)c1ccco1)C(=O)NCCc1ccc(F)cc1` (stereo not given): -1.2% (inactive).
Then `Cc1ccc(N2C(=O)C3C4C=CC(CC4)C3C2=O)cc1Br` (stereo not given), with -1.41% (inactive); and `CCOC(=O)N1CCN(Cc2nc3ccc([N+](=O)[O-])cc3c(=O)n2-c2cccc(OC)c2)CC1`, with -0.855% (inactive).
Then `COc1ccccc1N(CC(=O)NC1CCCC1)C(=O)C1(C)CC(=O)N=C2C=CC(C)=CN21` (stereo not given), with -0.3% (inactive); and `O=C(COc1ccc(/C=N/NC(=O)c2ccc(O)cc2)cc1)Nc1ccc([N+](=O)[O-])cc1`, with 71.4% (active); and `O=C(Nc1ccc(C2CC2(Cl)Cl)cc1)c1cccc([N+](=O)[O-])c1` (stereo not given), with 2.23% (inactive).
As for `COc1cc(NC(=S)N2CCCC(C)C2)c(OC)cc1Cl` (stereo not given), the inhibition was 0.265% (inactive).
The same measure for `COc1ccccc1C(CNC(=O)c1cccc(NS(=O)(=O)c2ccc(Br)cc2)c1)N(C)C` (stereo not given): -1.5% (inactive); for `COCCNc1nc(-c2ccccc2)nc2c1oc1ccccc12`: 2% (inactive); for `OCCC#Cc1ccc(CN2CCN(Cc3ccsc3)C(CCO)C2)cc1` (stereo not given): 1.89% (inactive).
As for `Cc1cc(N2C(=O)C(O)=C(C(=O)c3ccc(C)o3)C2c2ccc(OCc3ccccc3)cc2)no1` (stereo not given), the inhibition was 52.5% (active).
The same measure for `Nc1ccc(Cl)c(S(=O)(=O)Nc2ccccc2Cl)c1`: -0.587% (inactive); for `Cc1ccc(C(=O)O)cc1-c1ccc(/C=C2\SC(=O)N(CC(=O)Nc3ccc4c(c3)OCO4)C2=O)o1`: 61.2% (active); for `C/C(=N\Nc1nc2ccccc2[nH]1)c1cccs1`: 1.27% (inactive).
The same measure for `COC(=O)c1ccc(C23CC4(C2)[C@H](CN(Cc2cccnc2)[C@@H]4c2ccccc2)C3c2ccc(Cl)nc2)cc1` (stereo not given in full): 8.71% (inactive); for `Nc1nc(C23CC4CC(CC(C4)C2)C3)cs1`: -0.25% (inactive); for `COc1cccc(CNc2nc(NCc3cccs3)nc3ccsc23)c1`: 27% (inactive).
Turning to `CCOc1cc2[nH]c(=S)n(Cc3ccc(C(=O)N4CCN(C)CC4)cc3)c(=O)c2cc1OCC`, the inhibition was 1.07% (inactive).
Turning to `COc1ccc2c(c1)c(=Cc1ccc(N(C)C)cc1)c1cc(-c3ccccc3)[n+](C)n12`, the inhibition is 96.2% (active).
The same measure for `Cc1csc(=O)n1CC(=O)Nc1ccc(S(C)(=O)=O)cc1`: 0.0764% (inactive).
Then `O=c1c(Cl)c(NCc2ccc(F)cc2Cl)cnn1C12CC3CC(CC(C3)C1)C2`, with 1.08% (inactive); and `NS(=O)(=O)c1ccc(NC(=S)NNC(=O)c2cccs2)cc1`, with -0.673% (inactive); and `CCOC1=C2CN(S(=O)(=O)c3ccc(C)cc3)[C@H](c3cccs3)C[C@H]2[C@H]2C(=O)N(c3ccccc3)C(=O)[C@H]2C1`, with 0.231% (inactive).
The same measure for `CN(C(=O)COC(=O)c1cc(-c2ccco2)nc2ccccc12)C1CCS(=O)(=O)C1` (stereo not given): 66.6% (active).
Turning to `CC(CO)NCC12CC3CC(CC(C3)C1)C2` (stereo not given), the inhibition is -1.02% (inactive).
The same measure for `CC1(C)CC(=O)C2=C(C1)N=C1SCCC(=O)N1C2c1ccc(C(F)(F)F)cc1` (stereo not given): 0.279% (inactive); for `C[C@H](NC(=O)NCCc1ccccc1)C(=O)O`: 0.573% (inactive); for `O=c1c(-c2ccccc2)cnc2n1CCS2`: -1.57% (inactive).
Then `Cc1cccc(NC(=S)N(CCN(C)C)C(C)c2ccco2)c1` (stereo not given), with -1.32% (inactive); and `C=CCn1c(Oc2ccc(C(=O)OC)cc2)nc2c1c(=O)n(C)c(=O)n2C`, with -1.9% (inactive).
The same measure for `COc1cccc(C(O)c2nc(-c3ccc(C)c(C)c3)cs2)c1` (stereo not given): 3.13% (inactive); for `O=C(Nc1cc2c3c(c1)C1CCCC1CN3CC1CCCC21)c1ccc([N+](=O)[O-])cc1` (stereo not given): 2.81% (inactive).
`O=C(CCCOc1ccccc1)NNC(=O)c1ccc(Cl)cc1`: the inhibition was -0.0475% (inactive).
The same measure for `C[C@H]1CN([C@@H](C)CO)S(=O)(=O)c2ccc(-c3cccc(F)c3)cc2O[C@@H]1CN(C)C`: -1.08% (inactive).
The same measure for `C[C@@H](C(=O)Nc1ccc2ccccc2c1)[C@@H]1C[C@@]1(C)[C@@H](NC(=O)c1cccnc1)c1ccccc1`: 0.267% (inactive); for `CC1(C)C2CC=C(/C=N/NC(=O)c3ccc(Cl)cc3)C1C2` (stereo not given): -2.83% (inactive); for `O=C(CCc1nc2sc3c(c2c(=O)[nH]1)CCCC3)NCC(=O)Nc1ccccc1Br`: 9.36% (inactive).
Regarding `Cc1ccc(S(=O)(=O)CCC(=O)OCC(=O)N(C)C2CCS(=O)(=O)C2)cc1` (stereo not given), the inhibition was -1.13% (inactive).

Usually inhibition stands for the drop in the measured response relative to a control, in per cent.

The record behind these values is PubChem BioAssay AID651560 (Sanford-Burnham Center for Chemical Genomics, 2012).
